Measured values: ChEMBL document CHEMBL2331338, “Steroidal constituents from the leaves of Hosta longipes and their inhibitory effects on nitric oxide production” (Bioorg Med Chem Lett, 2013)

Tests used:
[1] = Cytotoxicity against mouse BV2 cells assessed as cell viability at 20 uM by MTT assay; type: cell-based, BV-2; conditions: read-out: Activity
Outline: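 BV-2 cells exposed to 20 μM of each compound; viability expressed as percentage of the LPS-only treatment group; three independent experiments, mean SD.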

BV-2 = assay: Antineuroinflammatory activity in mouse BV2 cells assessed as inhibition of nitric oxide production treated 30 mins before LPS challenge measured after 24 hrs by Griess reagent method; type: functional, cell-based
Outline: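 Murine microglial BV-2 cells activated with LPS; NO production measured; IC50 taken as the concentration (μM) causing 50% inhibition of NO production in LPS-activated cells.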

[2] = Cytotoxicity against mouse BV2 cells assessed as cell viability by MTT assay; type: cell-based, BV-2; conditions: read-out: LD50 (the source's name)
Outline: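 Mouse microglial BV-2 cells activated with LPS and treated with each compound at 20 μM. Viability is expressed as a percentage of the LPS-only group. Values are averages of three independent experiments, given as mean SD.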

| SMILES | viability at 20 µM [1] [%] | IC50 (BV-2) [µM] | CC50 [2] [µM] |
| --- | --- | --- | --- |
| C[C@@H](CO)CC[C@H](O)[C@@H](C)[C@H]1[C@@H](O)C[C@H]2[C@@H]3CCC4=CC(=O)CC[C@]4(C)[C@H]3C[C@@H](O)[C@]12C | 93.4 | > 200 | – |
| C[C@H](CC[C@H](O)[C@@H](C)[C@H]1[C@@H](O)C[C@H]2[C@@H]3CCC4=CC(=O)CC[C@]4(C)[C@H]3C[C@@H](O)[C@]12C)CO[C@@H]1O[C@H](CO)[C@@H](O)[C@H](O)[C@H]1O | 94.8 | 46.3 | – |
| C[C@@H]1CC[C@@]2(OC1)O[C@H]1C[C@H]3[C@@H]4CC[C@H]5C[C@@H](O[C@@H]6O[C@H](CO)[C@H](O[C@@H]7O[C@H](CO)[C@@H](O)[C@H](O)[C@H]7O)[C@H](O)[C@H]6O[C@@H]6O[C@@H](C)[C@H](O)[C@@H](O)[C@H]6O)[C@H](O)C[C@]5(C)[C@H]4CC[C@]3(C)[C@H]1[C@@H]2C | 38.9 | 2.7 | 3.12 |
| C[C@@H]1CC[C@@]2(OC1)O[C@H]1C[C@H]3[C@@H]4CC[C@H]5C[C@@H](O[C@@H]6O[C@H](CO)[C@H](O[C@@H]7O[C@H](CO)[C@@H](O)[C@H](O[C@@H]8OC[C@@H](O[C@@H]9O[C@@H](C)[C@H](O)[C@@H](O)[C@H]9O)[C@H](O)[C@H]8O)[C@H]7O[C@@H]7O[C@H](CO)[C@@H](O)[C@H](O)[C@H]7O)[C@H](O)[C@H]6O)[C@H](O)C[C@]5(C)[C@H]4CC[C@]3(C)[C@H]1[C@@H]2C | 86.4 | 13.2 | – |
| C[C@@H]1CC[C@@]2(OC1)O[C@H]1C[C@H]3[C@@H]4CC[C@H]5C[C@@H](O[C@@H]6O[C@H](CO)[C@H](O[C@@H]7O[C@H](CO)[C@@H](O)[C@H](O[C@@H]8OC[C@@H](O)[C@H](O)[C@H]8O)[C@H]7O[C@@H]7O[C@H](CO)[C@@H](O)[C@H](O)[C@H]7O)[C@H](O)[C@H]6O)[C@H](O)C[C@]5(C)[C@H]4CC[C@]3(C)[C@H]1[C@@H]2C | 89.6 | 17.7 | – |
| CNC(=N)NCCC[C@H](N)C(=O)O [TILARGININE] | 102 | 14.3 | – |
